Measured values as given in PMC11871924 (International Journal of Nanomedicine, 2025).

Columns and labels:
BSA = BSA (Bos taurus, UniProt P02769); type: binding, bovine; details: 2–10 μM quencher, BSA 2 μM
Method in brief: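 BSA (2 μM) titrated with test compound at 0, 2, 4, 6, 8, 10 μM (0–20 μM for one reagent). Site competition used phenylbutazone, ibuprofen or digitoxin (2 μM final) added before the test compound. Steady-state BSA fluorescence was measured without and with quencher. Kq, Kb and n were calculated from the quenching formulas, taking biomolecule average lifetime as 10−8 s.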

[1] = test system: H22 orthotopic liver tumors; assay: Mouse orthotopic H22 hepatocellular carcinoma model; type: in vivo, BALB/c mice
Method in brief: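 Female BALB/c mice (6–8 weeks) received 106 log-phase H22 cells in matrix gel, injected into an exteriorised liver lobe via abdominal incision. At ~50 mm3 tumours, groups (n=5) received i.v. PBS (100 μL), 100 μL nanoparticles daily for 6 days, or oxaliplatin 5 mg/kg every two days ×3. Growth was imaged by IVIS after i.p. D-luciferin (200 μL, 15 mg/mL) on days 5, 10, 15. Body weight was recorded.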

[2] = test system: VX2 orthotopic liver tumors; assay: Rabbit VX2 orthotopic liver tumor model, DSA-guided arterial infusion, PET/CT; type: in vivo, New Zealand White rabbits; details: n=4, mean ± s.d.
Method in brief: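 New Zealand White rabbits (4 months, n=4/group) had 1 mm3 VX2 tumour blocks implanted in the left liver lobe under ultrasound, followed by i.m. penicillin for 3 days and CT sizing. DSA-guided hepatic arterial infusion delivered PBS, oxaliplatin or test nanoparticles (5 mg/kg), doses converted by body surface area. Tumour SUV was measured by PET/CT before and 7 days after infusion.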

BSA, sequence (P02769 25-607): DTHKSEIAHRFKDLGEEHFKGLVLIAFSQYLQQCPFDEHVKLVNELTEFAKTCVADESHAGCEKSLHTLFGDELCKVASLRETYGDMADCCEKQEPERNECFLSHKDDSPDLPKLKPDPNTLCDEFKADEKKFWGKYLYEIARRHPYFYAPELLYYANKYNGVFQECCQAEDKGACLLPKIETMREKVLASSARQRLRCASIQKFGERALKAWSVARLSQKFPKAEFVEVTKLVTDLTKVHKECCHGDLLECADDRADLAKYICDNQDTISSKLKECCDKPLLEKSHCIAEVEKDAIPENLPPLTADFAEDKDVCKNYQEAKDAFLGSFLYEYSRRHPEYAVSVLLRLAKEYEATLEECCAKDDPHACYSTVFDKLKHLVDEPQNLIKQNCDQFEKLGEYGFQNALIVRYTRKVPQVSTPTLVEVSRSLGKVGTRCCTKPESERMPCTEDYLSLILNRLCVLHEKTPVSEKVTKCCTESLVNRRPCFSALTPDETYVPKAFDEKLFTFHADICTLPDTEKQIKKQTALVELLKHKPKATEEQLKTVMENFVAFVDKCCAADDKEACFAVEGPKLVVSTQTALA

Compound	Quenching of BSA Trp-214 fluorescence emission (BSA)	Body weight of some mice during treatment ([1]; decrease from the initial 20 g, oxaliplatin 5 mg/kg i.v. every two days ×3)	Effect on orthotopic tumors (in vivo imaging) ([1]; mouse orthotopic H22 model, i.v., n=5)	Tumor standardized uptake value (SUV) before treatment [2]
Ir(ppy)2-diimi dazole [Ir-diim]	could quench	–	–	–
O=C1[O][Pt]2([NH][C@@H]3CCCC[C@H]3[NH]2)[O]C1=O [oxaliplatin]	–	13 g	effectively inhibited	5.44±0.43
